Screening data as filed in PubChem BioAssay.
PostGolgi ctrl: yeast control strain growth, post-Golgi counter-screen | efflux-deficient yeast background strain, growth absorbance A615, 16 h | inhibition, % at 10 µM | actives 5% (n = 98,000) | AID 738
Ecoli WT expand: E. coli BW25113 growth inhibition, expanded screen. OD600 absorbance. growth inhibition, % at 100 µM. actives 0.15% (n = 98,000);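 active = growth inhibition above about 50% at one test dose, limit read from the data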;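 also: growth measured after 20 h incubation at 37 °C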
PostGolgi yeast: growth inhibition of a yeast mutant, post-Golgi transport screen. post-Golgi transport phenotypic cell assay. inhibition, % at 10 µM. actives 0.9% (n = 98,000). AID 739;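 also: yeast cells grown in 1536-well plates; yeast grown about 18 h at 30C before absorbance read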
Ecoli tolC: blocks growth of E. coli BW25113 tolC mutant | growth inhibition, % at 10 µM (by protocol) | OD615 | actives 2.2% (n = 65,000);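 active = growth inhibition at or above a cutoff equal to the mean over every tested compound plus 3 SD, cut at about 60% in these data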;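 also: growth measured after 20 h incubation at 37 °C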
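Test system: E. coli BW25113 ΔtolC::kan bacteria | Medium: Kanamycin-containing LB broth (50 µg/mL) | Dosing: One dose of 10 µM final | Times: 20 h incubation with compound, 37 °C | Detection: Optical density read at 615 nm | Read-out basis: Percent growth inhibition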
Of the large screens only hits and unclear results are named; the others gave an inactive call. Rows were chosen to be rich in hits. Some 6.3% of all compounds tested hit in one or more screens of this group. Rule as the data show it, unless noted: active = inhibition above about 30%; inactive = the rest.

c1ccc(Cn2nnnc2C(c2ccncc2)N2CCOCC2)cc1 (stereo unspecified)	none
O=C(Nc1nnc(-c2cccs2)o1)c1cccc(F)c1	Ecoli tolC 100 (no result: PostGolgi ctrl, Ecoli WT expand, PostGolgi yeast)
N#Cc1ccc(NC(=O)CCc2ccc(S(=O)(=O)N3CCOCC3)cc2)cc1	none (no result: Ecoli tolC)
O=C(Nc1nnc(-c2cccs2)o1)c1cccc(Oc2ccccc2)c1	PostGolgi yeast 34, Ecoli tolC 97
Cc1cc(C(F)(F)F)n(-c2nc(C(=O)Nc3ccccc3Oc3ccccc3)cs2)n1	none (no result: Ecoli tolC)
O=C(COc1cccc2ccccc12)NNC(=O)c1cccs1	none (no result: Ecoli tolC)
O=C(Oc1cccc(Nc2ncnc3ccccc23)c1)c1ccccc1Cl	PostGolgi ctrl 69 (no result: Ecoli tolC)
O=C1C(C=NCc2cccnc2)=C(O)c2ccccc21	PostGolgi ctrl 40
O=C(CN1CCN(c2ccccn2)CC1)Nc1ccccc1	none (no result: Ecoli tolC)
CC(=O)Nc1ccc(OCC(O)Cn2c3ccccc3c3ccccc32)c(C)c1 (stereo unspecified)	PostGolgi ctrl 46 (no result: Ecoli tolC)
CSCC[C@H](NC(=O)C1CCN(S(=O)(=O)c2ccc(C)cc2)CC1)C(=O)NCc1ccco1	PostGolgi ctrl 31
CC1CC(C)(C)N(C(=O)CSc2ccc(-c3ccc(F)cc3)nn2)c2ccccc21 (stereo unspecified)	PostGolgi ctrl 37 (no result: Ecoli tolC)
CCn1c(CNc2ccc(Cl)cc2)nnc1SCC(=O)NCc1ccccc1	none (no result: Ecoli tolC)
CCCCc1nc(NCC2CCCO2)c(C#N)c2c1COC(C)(C)C2 (stereo unspecified)	PostGolgi ctrl 96
CCOc1ccccc1N(CC(=O)Nc1ccc2c(c1)OCO2)S(C)(=O)=O	none
COc1ccccc1OCC(=O)Nc1sc2c(c1C(=O)NCC1CCCO1)CCC2 (stereo unspecified)	none (no result: Ecoli tolC)
CC12CCC(C(=O)Nc3cccc4ccccc34)(C1Br)C2(C)C (stereo unspecified)	PostGolgi ctrl 40 (no result: Ecoli tolC)
COC(=O)Nc1ccc(S(=O)(=O)Nc2ccccc2F)cc1	none
Cc1cccc(N2CCN(C(c3cccs3)c3nnnn3C(C)(C)C)CC2)c1C (stereo unspecified)	PostGolgi ctrl 40
CC(C)(C)n1ncc2c(=O)n(CC(=O)N3CCN(c4ccccc4)CC3)cnc21	none
CCCc1cc(NCCCCO)n2c(nc3ccccc32)c1C#N	PostGolgi yeast 35
CCc1cc2c3c(c(=O)oc2cc1OC)CCCC3	PostGolgi ctrl 49.1
Clc1ccc2[nH]c3c(NCC4CCCO4)ncnc3c2c1 (stereo unspecified)	PostGolgi yeast 37
OC(COc1c(F)cc(Br)cc1F)CN1CCN(c2ccc(F)cc2)CC1 (stereo unspecified)	PostGolgi ctrl 47, PostGolgi yeast 33
COc1ccc(C2CC(c3ccccc3)Nc3nc(NC(=O)c4ccco4)nn32)cc1 (stereo unspecified)	none
Cc1ccc(S(=O)(=O)NC(CC(C)C)C(=O)Nc2nccs2)cc1 (stereo unspecified)	none (no result: Ecoli tolC)
CCOC(=O)c1c(C)oc2c1c(C(c1ccccc1)N1CCOCC1)c(O)c1ccccc12 (stereo unspecified)	none (no result: Ecoli tolC)
O=C(NC(C(=O)c1ccccc1)N1CCCCC1)c1ccccc1 (stereo unspecified)	PostGolgi yeast 38
CC(NC(=O)NC12CC3CC(CC(C3)C1)C2)C1CCCO1 (stereo unspecified)	none
CCN(CC)CCNC(=O)c1cn(CC)c2ccc(S(=O)(=O)N(C)C)cc2c1=O	none
COc1ccc2cc3cc(C(=O)NC(C)C)oc3nc2c1	none (no result: Ecoli tolC)
O=C(COc1ccc(Cl)cc1)Nc1nc(-c2cccs2)cs1	Ecoli tolC 69
S=C(N=Nc1ccccc1)NNc1ccccc1	none (no result: PostGolgi ctrl, Ecoli WT expand, PostGolgi yeast)
CCOC(=O)C1=C(N2CCCCC2)c2cc3c(n2C1=O)CCCC3	PostGolgi ctrl 33
CCOC(=O)c1c(N)sc2c(OC)c(Br)ccc12	PostGolgi ctrl 44, Ecoli tolC 100
COc1cccc(NC(=O)C23CCC(C)(C(=O)O2)C3(C)C)c1 (stereo unspecified)	none (no result: Ecoli tolC)
COc1ccc(NC(=O)C2CCCN(S(=O)(=O)c3ccc4c(c3)oc(=O)n4C)C2)c(OC)c1 (stereo unspecified)	none (no result: Ecoli tolC)
Cc1nc(Nc2ncc3c(n2)CCCC3=O)nc2ccccc12	none (no result: PostGolgi ctrl, Ecoli WT expand, PostGolgi yeast)
O=C(Nc1ccccn1)c1cccc(S(=O)(=O)N2CCOCC2)c1	none
CCn1cc(/C=N/NS(=O)(=O)c2ccc(OC)cc2)c(C)n1	none (no result: Ecoli tolC)
CCOC(=O)Nc1sc2nc(C)cc(C)c2c1-n1cccc1	PostGolgi ctrl 41.4 (no result: Ecoli tolC)
Nc1nonc1-c1nc2ccccc2n1CC(=O)N/N=C\c1ccc(-c2ccc(Cl)cc2)o1	none (no result: Ecoli tolC)
N/C(=N\OC(=O)CCC1CCCCC1)c1cccnc1	PostGolgi ctrl 33 (no result: Ecoli tolC)
CCNC(=O)CSc1nc2cc(OC)c(OC)cc2c(=O)n1CCC1=CCCCC1	none (no result: PostGolgi ctrl, Ecoli WT expand, PostGolgi yeast)
Cc1cc(S(=O)(=O)NC2CCCC2)ccc1F	none
Cc1ccc(S(=O)(=O)N2CCC(C(=O)N3Cc4ccccc4C3)CC2)cc1	PostGolgi ctrl 37
CCN(CC)CCNc1nc(-c2ccccc2)c2c(c1C#N)CC(C)(C)OC2	none (no result: Ecoli tolC)
N#C/C(=C/c1ccc(Sc2nc3ccccc3[nH]2)o1)c1cccc(Br)c1	PostGolgi ctrl 31.9 (no result: Ecoli tolC)
Clc1ccc(Oc2nnnn2-c2ccccc2)cc1	none (no result: Ecoli tolC)
CCOC(=O)C1Cn2c(nc3c(c2=O)C(C)(C)Cc2ccccc2-3)S1 (stereo unspecified)	PostGolgi ctrl 32
CC(=O)c1ccc(N2CCC(c3cc(-c4ccc(Cl)cc4)n[nH]3)CC2)c([N+](=O)[O-])c1	PostGolgi ctrl 43, PostGolgi yeast 41 (no result: Ecoli tolC)
CN1CCN(C(=S)NCCc2ccccc2)CC1	none (no result: Ecoli tolC)
CC(=O)Nc1ccc(NC(=O)CN2CCN(c3cccc(C(F)(F)F)c3)CC2)cc1	none (no result: Ecoli tolC)
Cc1cccc2cc(CN(Cc3nnnn3C3CCCCC3)C3CCCC3)c3nnnn3c12	PostGolgi ctrl 85.8, PostGolgi yeast 96.9 (no result: Ecoli tolC)
CCCc1cc(=O)oc2cc(OCC(=O)N3CCc4ccccc43)ccc12	none (no result: Ecoli tolC)
COc1ccc2c(=O)c3c(=O)n(Cc4ccco4)c(-c4cc(OC)c(OC)c(OC)c4)nc3oc2c1	none (no result: PostGolgi ctrl, Ecoli WT expand, PostGolgi yeast)
COc1ccccc1C(=O)Nc1cc(-c2nn3c(C)nnc3s2)ccc1C	none (no result: PostGolgi ctrl, Ecoli WT expand, PostGolgi yeast)
COc1cc(C2C(C#N)=C(N)Oc3cc(O)ccc32)cc2c1OCO2 (stereo unspecified)	none
CCOc1ccc(NS(=O)(=O)c2ccc3[nH]cc(C(=O)NC(C)CC)c(=O)c3c2)cc1 (stereo unspecified)	Ecoli tolC 100.0
CCn1c(SCC(=O)N2CCOCC2)nc2c(c1=O)SC(C)C2 (stereo unspecified)	none
COc1ccnc(Oc2ccc(F)cc2)c1C(=O)N/C=N/OCc1ccc(F)cc1Cl	PostGolgi ctrl 38.1 (no result: Ecoli tolC)
O=C(c1cccn(Cc2ccc(Cl)c(Cl)c2)c1=O)N1CCOCC1	none (no result: Ecoli tolC)
CCOc1ccc(N(CC(=O)Nc2cccc(Cl)c2)S(=O)(=O)c2c(C)noc2C)cc1	PostGolgi ctrl 45, Ecoli tolC 73
O=C(Nc1ccc2c(c1)CCC2)C1COc2ccccc2O1 (stereo unspecified)	Ecoli tolC 100
Cc1cc(NS(=O)(=O)c2ccc(NC(=O)COc3ccccc3C(C)C)cc2)no1	Ecoli tolC 62
CCCc1nnc(N2C(=O)c3cccc4cccc(c34)C2=O)s1	none (no result: Ecoli tolC)
CCCn1nc(NC(=O)c2cccs2)c2cc3ccccc3nc21	none (no result: Ecoli tolC)
Cc1cc(C)c2c(c1)-c1cc(C)nn1C(c1ccc3c(c1)OCO3)N2 (stereo unspecified)	PostGolgi ctrl 47
